# Reference: ChEMBL document CHEMBL3868612, “Discovery of a potent and selective ROMK inhibitor with improved pharmacokinetic properties based on an octahydropyrazino[2,1-c][1,4]oxazine scaffold” (Bioorg Med Chem Lett, 2016)
# Legend:
# [1] = Stability in dog microsomes assessed as compound remaining at 45 mins; assay type: ADME, Canis lupus familiaris, Microsome; conditions: read-out: Stability
# [2] = biological target: Cytochrome P450 2C9 (Homo sapiens, UniProt P11712); assay: Inhibition of CYP2C9 (unknown origin); assay type: ADME
# Sequence of Cytochrome P450 2C9 (P11712 whole entry): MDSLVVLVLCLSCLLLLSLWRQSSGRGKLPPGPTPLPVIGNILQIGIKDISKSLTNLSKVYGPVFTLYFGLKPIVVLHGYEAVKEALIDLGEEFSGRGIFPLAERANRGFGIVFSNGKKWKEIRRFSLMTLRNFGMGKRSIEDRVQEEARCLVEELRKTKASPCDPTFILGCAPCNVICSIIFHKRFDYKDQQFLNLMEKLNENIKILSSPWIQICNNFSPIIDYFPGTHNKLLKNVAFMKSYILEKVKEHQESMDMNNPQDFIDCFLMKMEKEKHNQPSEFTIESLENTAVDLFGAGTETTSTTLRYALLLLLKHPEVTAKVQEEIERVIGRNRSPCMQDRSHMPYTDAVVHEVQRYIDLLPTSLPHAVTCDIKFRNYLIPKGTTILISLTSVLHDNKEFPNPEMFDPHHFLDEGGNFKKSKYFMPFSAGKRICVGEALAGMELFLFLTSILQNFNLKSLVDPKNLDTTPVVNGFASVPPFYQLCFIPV
# [3] = Stability in rhesus monkey hepatocytes assessed as compound remaining at 90 mins; assay type: ADME, cell-based, Macaca mulatta, Hepatocyte; conditions: read-out: Stability
# [4] = Stability in human microsomes assessed as compound remaining at 45 mins; assay type: ADME, Microsome; conditions: read-out: Stability
# [5] = Stability in rhesus monkey microsomes assessed as compound remaining at 45 mins; assay type: ADME, Macaca mulatta, Microsome; conditions: read-out: Stability
# [6] = Stability in rat microsomes assessed as compound remaining at 45 mins; assay type: ADME, Microsome; conditions: read-out: Stability
# [7] = biological target: Voltage-gated inwardly rectifying potassium channel KCNH2 (Homo sapiens, UniProt Q12809); assay: Inhibition of human ERG by electrophysiology method
# [8] = biological target: T1, Inward rectifier potassium channel 13 (Homo sapiens, UniProt O60928); assay: Inhibition of Kir7.1 (unknown origin)
# T1 sequence (O60928 whole entry): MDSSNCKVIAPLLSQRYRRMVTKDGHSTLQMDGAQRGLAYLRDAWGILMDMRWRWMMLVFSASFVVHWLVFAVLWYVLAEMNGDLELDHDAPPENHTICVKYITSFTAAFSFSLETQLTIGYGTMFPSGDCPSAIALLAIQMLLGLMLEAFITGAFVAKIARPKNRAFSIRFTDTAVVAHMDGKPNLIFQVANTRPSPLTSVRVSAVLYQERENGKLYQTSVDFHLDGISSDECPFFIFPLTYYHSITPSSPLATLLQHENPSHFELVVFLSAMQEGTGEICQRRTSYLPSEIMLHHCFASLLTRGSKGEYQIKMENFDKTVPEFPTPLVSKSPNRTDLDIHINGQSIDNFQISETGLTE
# [9] = biological target: T2, Inward rectifier potassium channel 2 (Homo sapiens, UniProt P63252); assay: Inhibition of Kir2.1 (unknown origin)
# T2 sequence (P63252 whole entry): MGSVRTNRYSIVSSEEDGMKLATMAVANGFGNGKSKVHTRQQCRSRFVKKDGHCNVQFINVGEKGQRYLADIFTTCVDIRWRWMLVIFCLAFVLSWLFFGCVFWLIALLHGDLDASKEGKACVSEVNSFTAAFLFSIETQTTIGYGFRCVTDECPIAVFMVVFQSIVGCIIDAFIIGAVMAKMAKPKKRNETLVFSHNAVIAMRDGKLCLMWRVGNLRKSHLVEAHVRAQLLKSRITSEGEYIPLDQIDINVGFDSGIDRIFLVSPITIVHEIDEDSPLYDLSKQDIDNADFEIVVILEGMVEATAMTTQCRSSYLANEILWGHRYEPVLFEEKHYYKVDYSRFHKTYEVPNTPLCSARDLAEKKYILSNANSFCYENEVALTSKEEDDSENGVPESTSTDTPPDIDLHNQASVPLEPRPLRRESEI
# [10] = biological target: T3, ATP-sensitive inward rectifier potassium channel 10 (Homo sapiens, UniProt P78508); assay: Inhibition of Kir4.1 (unknown origin)
# T3 sequence (P78508 whole entry): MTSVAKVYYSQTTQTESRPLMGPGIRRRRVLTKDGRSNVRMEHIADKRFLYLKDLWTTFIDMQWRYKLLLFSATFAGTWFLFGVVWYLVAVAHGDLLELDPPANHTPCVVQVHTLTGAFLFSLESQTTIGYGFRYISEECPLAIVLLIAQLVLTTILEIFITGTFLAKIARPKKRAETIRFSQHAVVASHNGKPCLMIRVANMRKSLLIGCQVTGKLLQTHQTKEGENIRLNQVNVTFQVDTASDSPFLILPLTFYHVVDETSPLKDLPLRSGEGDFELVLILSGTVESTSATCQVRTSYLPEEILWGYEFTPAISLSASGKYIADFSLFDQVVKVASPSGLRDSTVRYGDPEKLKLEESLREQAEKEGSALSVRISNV
# [11] = biological target: Voltage-dependent L-type calcium channel subunit alpha-1C (Homo sapiens, UniProt Q13936); assay: Inhibition of Cav1.2 (unknown origin)
# Sequence of Voltage-dependent L-type calcium channel subunit alpha-1C (Q13936 whole entry): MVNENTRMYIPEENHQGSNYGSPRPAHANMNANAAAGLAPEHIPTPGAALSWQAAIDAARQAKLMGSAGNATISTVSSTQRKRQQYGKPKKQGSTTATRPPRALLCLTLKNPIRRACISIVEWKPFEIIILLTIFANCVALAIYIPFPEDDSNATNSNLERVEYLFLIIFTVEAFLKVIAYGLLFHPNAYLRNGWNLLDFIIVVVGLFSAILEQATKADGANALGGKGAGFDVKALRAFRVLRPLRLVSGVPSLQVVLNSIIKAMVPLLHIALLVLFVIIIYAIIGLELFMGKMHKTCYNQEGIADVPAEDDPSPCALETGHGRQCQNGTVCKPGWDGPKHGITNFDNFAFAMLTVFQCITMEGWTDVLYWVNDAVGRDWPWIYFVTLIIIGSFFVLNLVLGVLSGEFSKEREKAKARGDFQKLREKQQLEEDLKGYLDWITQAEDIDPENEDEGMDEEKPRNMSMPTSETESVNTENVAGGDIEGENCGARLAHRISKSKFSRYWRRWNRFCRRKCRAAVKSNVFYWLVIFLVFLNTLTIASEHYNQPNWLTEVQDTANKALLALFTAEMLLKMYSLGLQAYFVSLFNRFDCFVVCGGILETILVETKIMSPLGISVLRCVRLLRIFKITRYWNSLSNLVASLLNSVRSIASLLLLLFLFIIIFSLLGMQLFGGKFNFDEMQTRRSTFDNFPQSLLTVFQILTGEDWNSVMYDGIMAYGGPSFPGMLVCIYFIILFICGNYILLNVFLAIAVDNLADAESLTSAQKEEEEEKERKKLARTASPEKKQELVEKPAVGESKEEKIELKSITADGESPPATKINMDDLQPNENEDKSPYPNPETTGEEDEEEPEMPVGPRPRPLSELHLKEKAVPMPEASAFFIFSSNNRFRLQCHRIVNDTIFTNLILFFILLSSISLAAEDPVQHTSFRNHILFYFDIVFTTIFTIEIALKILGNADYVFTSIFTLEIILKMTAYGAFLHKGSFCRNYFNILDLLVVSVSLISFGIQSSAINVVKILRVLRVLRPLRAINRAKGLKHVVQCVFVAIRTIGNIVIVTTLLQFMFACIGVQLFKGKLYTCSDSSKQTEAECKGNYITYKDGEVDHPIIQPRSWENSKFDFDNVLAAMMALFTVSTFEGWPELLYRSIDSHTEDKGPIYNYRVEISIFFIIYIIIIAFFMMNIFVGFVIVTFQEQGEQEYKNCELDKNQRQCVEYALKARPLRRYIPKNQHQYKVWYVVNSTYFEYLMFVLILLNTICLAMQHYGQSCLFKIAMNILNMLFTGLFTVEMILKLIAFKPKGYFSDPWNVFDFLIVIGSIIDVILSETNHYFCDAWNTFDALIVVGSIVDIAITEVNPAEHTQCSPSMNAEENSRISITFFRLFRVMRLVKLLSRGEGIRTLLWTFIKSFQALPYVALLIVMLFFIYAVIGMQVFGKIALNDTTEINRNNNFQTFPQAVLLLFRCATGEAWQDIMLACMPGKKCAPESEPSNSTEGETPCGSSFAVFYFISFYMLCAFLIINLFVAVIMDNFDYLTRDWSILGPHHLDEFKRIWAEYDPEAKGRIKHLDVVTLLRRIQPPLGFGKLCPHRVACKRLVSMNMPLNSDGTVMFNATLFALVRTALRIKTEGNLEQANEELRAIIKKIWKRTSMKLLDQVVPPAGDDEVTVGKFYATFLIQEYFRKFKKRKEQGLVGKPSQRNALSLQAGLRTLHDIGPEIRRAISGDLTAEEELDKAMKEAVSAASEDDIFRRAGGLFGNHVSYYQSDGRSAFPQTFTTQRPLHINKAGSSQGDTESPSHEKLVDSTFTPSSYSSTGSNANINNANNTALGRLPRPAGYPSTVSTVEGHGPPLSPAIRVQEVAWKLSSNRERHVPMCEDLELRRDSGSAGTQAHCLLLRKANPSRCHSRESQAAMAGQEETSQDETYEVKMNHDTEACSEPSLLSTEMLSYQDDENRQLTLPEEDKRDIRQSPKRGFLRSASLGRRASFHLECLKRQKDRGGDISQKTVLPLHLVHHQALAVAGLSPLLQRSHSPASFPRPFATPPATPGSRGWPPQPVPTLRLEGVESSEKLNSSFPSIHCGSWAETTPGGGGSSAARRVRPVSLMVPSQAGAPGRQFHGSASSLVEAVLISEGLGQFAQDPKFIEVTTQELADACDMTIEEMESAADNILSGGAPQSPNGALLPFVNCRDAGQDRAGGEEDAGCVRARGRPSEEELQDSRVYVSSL
# [12] = biological target: Somatostatin receptor type 2 (Homo sapiens, UniProt P30874); assay: Inhibition of Somatostatin receptor type 2 (unknown origin) by radioligand binding assay
# Sequence of Somatostatin receptor type 2 (P30874 whole entry): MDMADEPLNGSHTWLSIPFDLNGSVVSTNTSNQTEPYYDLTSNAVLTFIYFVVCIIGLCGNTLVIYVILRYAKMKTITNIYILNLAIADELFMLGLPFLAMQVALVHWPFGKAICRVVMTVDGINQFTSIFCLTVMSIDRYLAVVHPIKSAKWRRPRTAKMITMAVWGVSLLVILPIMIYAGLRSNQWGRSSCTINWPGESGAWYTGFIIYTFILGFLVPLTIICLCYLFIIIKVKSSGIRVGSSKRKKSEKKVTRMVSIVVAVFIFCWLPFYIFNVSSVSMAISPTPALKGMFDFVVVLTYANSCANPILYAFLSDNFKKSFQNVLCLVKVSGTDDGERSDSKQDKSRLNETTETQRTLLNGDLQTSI
# [13] = biological target: Cytochrome P450 3A4 (Homo sapiens, UniProt P08684); assay: Inhibition of CYP3A4 (unknown origin); assay type: ADME
# Sequence of Cytochrome P450 3A4 (P08684 whole entry): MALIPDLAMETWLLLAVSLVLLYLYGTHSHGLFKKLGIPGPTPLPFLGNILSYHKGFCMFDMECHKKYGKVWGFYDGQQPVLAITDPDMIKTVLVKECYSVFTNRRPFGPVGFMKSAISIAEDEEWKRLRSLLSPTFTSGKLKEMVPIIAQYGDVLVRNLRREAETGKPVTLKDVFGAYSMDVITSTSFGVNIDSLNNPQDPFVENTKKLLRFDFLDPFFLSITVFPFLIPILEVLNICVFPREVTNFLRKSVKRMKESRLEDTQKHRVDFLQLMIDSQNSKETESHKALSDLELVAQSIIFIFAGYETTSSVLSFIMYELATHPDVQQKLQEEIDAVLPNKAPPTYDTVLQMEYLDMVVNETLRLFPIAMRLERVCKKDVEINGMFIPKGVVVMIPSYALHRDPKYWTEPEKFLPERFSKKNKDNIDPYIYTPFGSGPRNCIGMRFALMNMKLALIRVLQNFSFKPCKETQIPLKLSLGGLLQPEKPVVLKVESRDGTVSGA
# [14] = biological target: Cytochrome P450 2D6 (Homo sapiens, UniProt P10635); assay: Inhibition of CYP2D6 (unknown origin); assay type: ADME
# Sequence of Cytochrome P450 2D6 (P10635 whole entry): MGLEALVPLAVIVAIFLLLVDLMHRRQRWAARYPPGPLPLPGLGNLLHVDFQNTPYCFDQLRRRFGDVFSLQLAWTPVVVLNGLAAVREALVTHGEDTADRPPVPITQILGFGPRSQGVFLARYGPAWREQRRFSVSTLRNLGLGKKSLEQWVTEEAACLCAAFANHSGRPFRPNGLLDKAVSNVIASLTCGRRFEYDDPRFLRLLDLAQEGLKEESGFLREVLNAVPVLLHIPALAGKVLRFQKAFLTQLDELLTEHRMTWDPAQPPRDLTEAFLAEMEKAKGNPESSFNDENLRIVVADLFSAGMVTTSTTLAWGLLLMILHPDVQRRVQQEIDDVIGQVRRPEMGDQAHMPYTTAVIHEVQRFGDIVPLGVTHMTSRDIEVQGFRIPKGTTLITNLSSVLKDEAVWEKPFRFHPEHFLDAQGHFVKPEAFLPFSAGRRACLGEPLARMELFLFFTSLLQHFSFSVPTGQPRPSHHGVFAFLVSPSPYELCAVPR
# [15] = Unbound fraction in rat plasma; assay type: ADME, cell-free
# [16] = Unbound fraction in dog plasma; assay type: ADME, cell-free, Canis lupus familiaris
# [17] = Unbound fraction in rhesus monkey plasma; assay type: ADME, cell-free, Macaca mulatta
# [18] = Unbound fraction in human plasma; assay type: ADME, cell-free
# [19] = Dose normalized AUC in Sprague-Dawley rat at 2 mg/kg, po; assay type: ADME, organism-based; conditions: in vivo
# [20] = Half life in Sprague-Dawley rat at 1 mg/kg, iv or 2 mg/kg, po; assay type: ADME, organism-based; conditions: in vivo
# [21] = Oral bioavailability in Sprague-Dawley rat at 2 mg/kg; assay type: ADME, organism-based; conditions: in vivo
# [22] = Dose normalized AUC in Beagle dog at 2 mg/kg, po administered qd; assay type: ADME, organism-based, Canis lupus familiaris; conditions: in vivo
# [23] = Half life in Beagle dog at 1 mg/kg, iv or 2 mg/kg, po administered qd; assay type: ADME, organism-based, Canis lupus familiaris; conditions: in vivo
# [24] = Oral bioavailability in Beagle dog at 2 mg/kg administered qd; assay type: ADME, organism-based, Canis lupus familiaris; conditions: in vivo
# [25] = Dose normalized AUC in rhesus monkey at 2 mg/kg, po administered qd; assay type: ADME, organism-based, Macaca mulatta; conditions: in vivo
# [26] = Oral bioavailability in rhesus monkey at 2 mg/kg, qd; assay type: ADME, organism-based, Macaca mulatta; conditions: in vivo
# [27] = tested on: Rattus norvegicus; assay: Antihypertensive activity in […] rat model assessed as change in systolic blood pressure at 3 mg/kg, po administered qd measured on day 3; assay type: functional
# Procedure, shortened: (§1)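 Spontaneously hypertensive rats were dosed orally once daily for 3 days. Systolic blood pressure change was read on day 3 relative to vehicle, with n = 5 per group.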
# [28] = tested on: Rattus norvegicus; assay: Antihypertensive activity in […] rat model assessed as change in systolic blood pressure at 10 mg/kg, po administered qd measured on day 3; assay type: functional; procedure, shortened: as §1
# [29] = tested on: Rattus norvegicus; assay: Antihypertensive activity in […] rat model assessed as increase in diuresis at 30 mg/kg, po qd measured on day 1 post dose relative to control; assay type: functional
# Procedure, shortened: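 Spontaneously hypertensive rats dosed orally once daily for 3 days at 3, 10 and 30 mg/kg (reference diuretic at 25 mg/kg); 24 h urine output on day 1 expressed as fold increase over vehicle-treated rats; n = 5 per group.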
# [30] = tested on: Rattus norvegicus; assay: Antihypertensive activity in […] rat model assessed as change in systolic blood pressure at 30 mg/kg, po administered qd measured on day 3; assay type: functional; procedure, shortened: as §1
# [31] = tested on: Rattus norvegicus; assay: Antihypertensive activity in […] rat model assessed as change in systolic blood pressure at 25 mg/kg, po administered qd measured on day 3; assay type: functional; procedure, shortened: as §1
# [32] = Cardiotoxicity in anesthetized cardiovascular guinea pig model assessed as change in QTc interval administered as iv infusion; assay type: toxicity, organism-based, Cavia porcellus, Heart; conditions: in vivo
# Procedure, shortened: (§2)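 Anesthetized guinea pig cardiovascular model, n = 3. The compound was given by IV infusion while the QTc interval was monitored. Unbound plasma concentration was taken as the maximal average peak value.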
# [33] = Maximum free plasma concentration in iv dosed anesthetized cardiovascular guinea pig model; assay type: ADME, organism-based, Cavia porcellus; conditions: in vivo; procedure, shortened: as §2
# [34] = Apparent permeability in pig LLC-PK1 cells; assay type: ADME, cell-based, Sus scrofa
compound,measurement,setting,value
Cc1c([C@@H]2CN3CCN(C(=O)Cc4ccc(-n5cnnn5)cn4)C[C@H]3CO2)ccc(F)c1C#N,remaining at 0.75 h,[1],82%
same,IC50,[2],> 50 µM
same,remaining at 1.5 h,[3],92%
same,remaining at 0.75 h,[4],89%
same,remaining at 0.75 h,[5],72%
same,remaining at 0.75 h,[6],85%
same,IC50,[7],20.3 µM
same,IC50,[8],> 100 µM
same,IC50,[9],> 100 µM
same,IC50,[10],> 100 µM
same,IC50,[11],> 30 µM
same,IC50,[12],4.1 µM
same,IC50,[13],> 50 µM
same,IC50,[14],> 50 µM
same,fraction unbound,[15],0.48
same,fraction unbound,[16],0.52
same,fraction unbound,[17],0.6
same,fraction unbound,[18],0.58
same,AUC/dose,[19],0.79 µM·kg·h/mg
same,half-life,[20],90 min
same,bioavailability,[21],46%
same,AUC/dose,[22],16.7 µM·kg·h/mg
same,half-life,[23],1040 min
same,bioavailability,[24],100%
same,AUC/dose,[25],6 µM·kg·h/mg
same,bioavailability,[26],67%
same,Activity,[27],-9 mmHg
same,Activity,[28],-16 mmHg
same,fold change (FC),[29],1.8
same,Activity,[30],-16 mmHg
same,Activity,[31],-12 mmHg
same,Activity,[32],Non-Toxic
same,Cp(f)max,[33],83 µM
same,Papp,[34],Permeable
